# Activity calls are given as the source filed them. The rule behind the calls is not given here.
# What was measured:
# [1] = biological target: T1, Transient receptor potential cation channel subfamily M member 2 (Homo sapiens, UniProt O94759); experiment: Antagonist activity at human TRPM2 expressed in HEK293 cells assessed as inhibition of ADPR-induced maximum outward potassium current at 100 uM at +15 mV by whole-cell patch-clamp electrophysiology; assay type: cell-based
# Procedure, shortened: (§1)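 Stable clonal HEK293 line expressing human TRPM2 (with EGFP, G418-selected). Whole-cell patch clamp at room temperature; bath had 140 mM NMDG, 1 mM Ca2+, pH 7.4; KCl/EGTA pipet solution held 200 nM free Ca2+. Channel was activated by 100 μM ADPR in the pipet, and analogue was added to the same pipet solution. Read-out: maximum outward current at +15 mV from repeated ramps every 5 s over 450 s.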
# [2] = biological target: T1, Transient receptor potential cation channel subfamily M member 2; experiment: Inhibition of human recombinant TRPM2
# [3] = biological target: T1, Transient receptor potential cation channel subfamily M member 2; experiment: Partial antagonist activity at TRPM2 in human polymorphonuclear neutrophils assessed as reduction in fMLP-induced chemotaxis at 100 uM preincubated for 15 mins followed by fMLP-challenge by microscopic analysis
# Procedure, shortened: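 Primary human PMN at 3 × 10^6/mL, in Ca2+ buffer with 10% autologous plasma, were held 15 min at room temperature with 100 μM analogue in fibronectin-coated microfluidic chemotaxis slides. A 0→50 nM fMLP gradient was applied, and bright-field images were taken every 30 s for 1 h. Cells were tracked manually; read-out was displacement along the gradient.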
# [4] = biological target: T1, Transient receptor potential cation channel subfamily M member 2; experiment: Partial antagonist activity at TRPM2 in human polymorphonuclear neutrophils assessed as reduction in A5 peptide-induced intracellular calcium accumulation at 100 uM preincubated for 15 mins followed by A5 peptide-challenge by fluorescence microscopic analysis relative to control; assay type: cell-based; parameters: scale not given: the % may be the effect or the level left
# Procedure, shortened: (§2)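 Primary human PMN were used within 6 h of blood donation, loaded with 4 μM Fura-2/AM for 30 min at 37 °C, and plated on fibronectin/BSA-coated coverslips. Cells were preincubated 15 min at ambient temperature with 10 mM ascorbate plus 100 μM analogue. About 70 s into recording they were stimulated with 1 μM fMLP or 10 μM A5 peptide. Read-out: ratiometric Ca2+ imaging, single-cell traces synchronized to the first peak.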
# [5] = biological target: T1, Transient receptor potential cation channel subfamily M member 2; experiment: Antagonist activity at human TRPM2 expressed in HEK293 cells assessed as inhibition of ADPR-induced maximum outward potassium current at +15 mV by whole-cell patch-clamp electrophysiology; assay type: cell-based; procedure, shortened: as §1
# [6] = biological target: T1, Transient receptor potential cation channel subfamily M member 2; experiment: Partial antagonist activity at TRPM2 in human polymorphonuclear neutrophils assessed as reduction in fMLP-induced intracellular calcium accumulation at 100 uM preincubated for 15 mins followed by fMLP-challenge by fluorescence microscopic analysis relative to control; assay type: cell-based; parameters: scale not given: the % may be the effect or the level left; procedure, shortened: as §2
# [7] = biological target: T1, Transient receptor potential cation channel subfamily M member 2; experiment: Inhibition of TRPM2 (unknown origin) expressed in HEK293 cells assessed as inhibition of ADP-ribose-induced current by patch clamp technique; assay type: cell-based
# [8] = biological target: T1, Transient receptor potential cation channel subfamily M member 2; experiment: Inhibition of human TRPM2 expressed in HEK293 cells assessed as inhibition of ADP-ribose-induced current by patch clamp electrophysiology; assay type: cell-based
# Procedure, shortened: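 Whole-cell patch clamp of a stable HEK293 clone co-expressing human TRPM2 and EGFP (G418-selected), at room temperature. Bath: 140 mM NMDG, 1 mM Ca²⁺, pH 7.4. Pipette: KCl-based with 200 nM free Ca²⁺ and 100 μM ADPR, with analogue added to it (0.1% DMSO for lipophilic ones). Voltage ramps from −85 mV every 5 s for 450 s. Maximum outward current at +15 mV is normalised to the ADPR control and fitted to a logistic curve for IC50.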
# [9] = biological target: T1, Transient receptor potential cation channel subfamily M member 2; experiment: Antagonist activity at human TRPM2 expressed in HEK293 cells assessed as inhibition of ADPR-induced maximum outward potassium current at 900 uM at +15 mV by whole-cell patch-clamp electrophysiology; assay type: cell-based; procedure, shortened: as §1
# [10] = biological target: T1, Transient receptor potential cation channel subfamily M member 2; experiment: Inhibition of TRPM2 (unknown origin)
# [11] = biological target: T1, Transient receptor potential cation channel subfamily M member 2; experiment: Activation of TRPM2 (unknown origin)
# Procedure, shortened: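 Whole-cell patch clamp at room temperature on a HEK293 clone stably expressing human TRPM2 with EGFP (G418-selected). Bath solution: 140 mM NMDG, 5 mM KCl, 3.3 mM MgCl₂, 1 mM CaCl₂, HEPES pH 7.4. KCl pipet solution with free Ca²⁺ buffered to 200 nM by EGTA, plus 100 μM ADPR. Cells held at −50 mV with 140 ms ramps from −85 mV every 5 s for 450 s. Read-out was the maximum outward current at +15 mV.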
# [12] = biological target: T1, Transient receptor potential cation channel subfamily M member 2; experiment: Antagonist activity at human TRPM2 expressed in HEK293 cells assessed as partial inhibition of ADPR-induced maximum outward potassium current at +15 mV by whole-cell patch-clamp electrophysiology; assay type: cell-based; procedure, shortened: as §1
# [13] = biological target: T1, Transient receptor potential cation channel subfamily M member 2; experiment: Inhibition of human TRPM2 expressed in HEK293 cells assessed as inhibition of H2O2-induced intracellular calcium level by patch clamp technique; assay type: cell-based
# T1 sequence (O94759 whole entry): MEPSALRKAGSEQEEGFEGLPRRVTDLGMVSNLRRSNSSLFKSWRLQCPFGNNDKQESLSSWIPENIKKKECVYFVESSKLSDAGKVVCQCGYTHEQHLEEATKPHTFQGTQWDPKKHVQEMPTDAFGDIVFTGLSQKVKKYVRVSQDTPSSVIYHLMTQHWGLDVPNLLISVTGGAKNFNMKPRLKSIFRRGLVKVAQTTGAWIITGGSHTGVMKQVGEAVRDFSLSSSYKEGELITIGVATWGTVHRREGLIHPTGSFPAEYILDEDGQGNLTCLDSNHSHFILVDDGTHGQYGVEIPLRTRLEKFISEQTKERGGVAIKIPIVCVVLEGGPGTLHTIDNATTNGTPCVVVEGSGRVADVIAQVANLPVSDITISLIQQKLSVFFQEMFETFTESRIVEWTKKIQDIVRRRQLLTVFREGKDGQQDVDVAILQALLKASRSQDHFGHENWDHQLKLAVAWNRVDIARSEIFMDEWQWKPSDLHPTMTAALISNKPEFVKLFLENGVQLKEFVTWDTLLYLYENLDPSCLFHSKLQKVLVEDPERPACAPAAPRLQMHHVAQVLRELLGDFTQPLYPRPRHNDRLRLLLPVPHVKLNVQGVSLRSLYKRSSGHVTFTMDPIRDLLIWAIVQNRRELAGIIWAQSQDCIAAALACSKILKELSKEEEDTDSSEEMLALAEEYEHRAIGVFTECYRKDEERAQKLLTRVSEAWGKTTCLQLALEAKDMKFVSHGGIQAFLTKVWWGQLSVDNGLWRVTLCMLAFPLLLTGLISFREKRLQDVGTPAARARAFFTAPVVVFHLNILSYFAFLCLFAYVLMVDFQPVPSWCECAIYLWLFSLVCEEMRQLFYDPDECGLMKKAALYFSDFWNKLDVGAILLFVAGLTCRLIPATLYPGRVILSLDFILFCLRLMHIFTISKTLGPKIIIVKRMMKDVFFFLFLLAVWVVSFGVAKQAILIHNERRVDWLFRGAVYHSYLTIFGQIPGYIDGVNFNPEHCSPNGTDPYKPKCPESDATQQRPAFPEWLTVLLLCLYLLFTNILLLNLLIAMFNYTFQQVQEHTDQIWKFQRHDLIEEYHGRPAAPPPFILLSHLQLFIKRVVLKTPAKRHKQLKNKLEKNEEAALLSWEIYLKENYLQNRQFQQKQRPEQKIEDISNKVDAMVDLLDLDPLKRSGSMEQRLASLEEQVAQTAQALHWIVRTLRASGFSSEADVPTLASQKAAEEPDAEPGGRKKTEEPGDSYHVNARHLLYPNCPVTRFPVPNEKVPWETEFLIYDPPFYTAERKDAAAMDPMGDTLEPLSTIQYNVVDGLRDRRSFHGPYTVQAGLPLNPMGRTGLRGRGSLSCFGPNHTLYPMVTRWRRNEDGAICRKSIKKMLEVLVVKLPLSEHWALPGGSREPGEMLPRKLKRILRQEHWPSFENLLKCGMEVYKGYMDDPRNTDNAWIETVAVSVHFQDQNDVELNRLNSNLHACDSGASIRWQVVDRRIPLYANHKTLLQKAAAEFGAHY
compound,measurement,setting,value
Nc1ncnc2c1nc(-c1ccc(CC(N)C(=O)O)cc1)n2[C@@H]1O[C@H](COP(=O)(O)O)[C@@H](O)[C@H]1O (stereo not given in full),inhibition,[1],inactive
Cc1cccc(Nc2ccccc2C(=O)O)c1C [MEFENAMIC ACID],IC50,[2],124 µM
Nc1ncnc2c1nc(-c1ccccc1)n2[C@@H]1O[C@H](COP(=O)(O)OP(=O)(O)OC[C@H]2OC(O)[C@H](O)[C@@H]2O)[C@@H](O)[C@H]1O (stereo not given in full),Activity,[3],Active
same,Activity,[4],31.4%
same,IC50,[5]; read-out: IC50,11 µM
same,Activity,[6],31.8%
Nc1ncnc2c1ncn2CCCCOP(=O)(O)OP(=O)(O)OC[C@H]1OC(O)[C@H](O)[C@@H]1O (stereo not given in full),inhibition,[1],inactive
COPPER,IC50,[7],2.6 µM
Nc1ncnc2c1nc(-c1ccccc1)n2[C@@H]1O[C@H](COP(=O)(O)OP(=O)(O)OC2CCCC2)[C@@H](O)[C@H]1O,inhibition,[1],Active
same,IC50,[5]; read-out: IC50,15 µM
O=C(O)c1cccnc1Nc1cccc(C(F)(F)F)c1 [NIFLUMIC ACID],IC50,[2],149 µM
Cc1cccc(Nc2ccccc2C(=O)O)c1,IC50,[8],76 µM
Nc1ncnc2c1nc(Br)n2[C@@H]1O[C@H](COP(=O)(O)OP(=O)(O)OC[C@H]2OC(O)[C@H](O)[C@@H]2O)[C@@H](O)[C@H]1O (stereo not given in full),IC50,[5]; read-out: IC50,300 µM
CC(=O)c1cccc(-c2nc3c(N)ncnc3n2[C@@H]2O[C@H](COP(=O)(O)OP(=O)(O)OC[C@H]3OC(O)[C@H](O)[C@@H]3O)[C@@H](O)[C@H]2O)c1 (stereo not given in full),IC50,[5]; read-out: IC50,49 µM
Nc1ncnc2c1nc(N)n2[C@@H]1O[C@H](COP(=O)(O)OP(=O)(O)OC[C@H]2OC(O)[C@H](O)[C@@H]2O)[C@@H](O)[C@H]1O (stereo not given in full),IC50,[5]; hek293,Not Active
Nc1ncnc2c1ncn2[C@@H]1O[C@H](COP(=O)(O)OP(=O)(O)O)[C@@H](O)[C@H]1O,inhibition,[9],inactive
Nc1ncnc2c1ncn2[C@@H]1O[C@H](CNc2c(NC[C@H]3O[C@@H](O)[C@H](O)[C@@H]3O)c(=O)c2=O)[C@@H](O)[C@H]1O,inhibition,[1],inactive
Nc1ncnc2c1cc(Br)n2[C@@H]1O[C@H](COP(=O)(O)OP(=O)(O)OC[C@H]2OC(O)[C@H](O)[C@@H]2O)[C@@H](O)[C@H]1O (stereo not given in full),IC50,[5]; hek293,Not Active
Nc1ncnc2c1nc(-c1ccccc1)n2[C@@H]1O[C@H](Cn2cc(COC[C@H]3OC(O)[C@H](O)[C@@H]3O)nn2)[C@@H](O)[C@H]1O (stereo not given in full),inhibition,[1],inactive
Clc1ccc(COC(Cn2ccnc2)c2ccc(Cl)cc2Cl)cc1 (stereo not given) [ECONAZOLE],IC50,[10],< 3 µM
Nc1ncnc2c1ncn2[C@@H]1O[C@H](COP(=O)(O)OP(=O)(O)OC[C@H]2OC(O)[C@H](O)[C@@H]2O)[C@@H](O)[C@H]1O (stereo not given in full),EC50,[11],100 µM
COc1ncnc2c1ncn2[C@@H]1O[C@H](COP(=O)(O)OP(=O)(O)OC[C@H]2OC(O)[C@H](O)[C@@H]2O)[C@@H](O)[C@H]1O (stereo not given in full),IC50,[5]; hek293,Not Active
Nc1ncnc2c1ncn2[C@@H]1O[C@H](COP(=O)(O)OP(=O)(O)OC2CCCC2)[C@@H](O)[C@H]1O,IC50,[12],< 900 µM
Nc1ncnc2c1ncn2[C@@H]1O[C@H](CNc2c(NC3CCCC3)c(=O)c2=O)[C@@H](O)[C@H]1O,inhibition,[1],inactive
CCCCCCNc1c(NC[C@H]2O[C@@H](n3cnc4c(N)ncnc43)[C@H](O)[C@@H]2O)c(=O)c1=O,inhibition,[1],inactive
Nc1ncnc2c1ncn2[C@@H]1O[C@H](COP(=O)(O)O)[C@@H](O)[C@H]1O [ADENOSINE PHOSPHATE],inhibition,[9],inactive
same,IC50,[10],70 µM
O=c1[nH]cnc2c1ncn2[C@@H]1O[C@H](COP(=O)(O)OP(=O)(O)OC[C@H]2OC(O)[C@H](O)[C@@H]2O)[C@@H](O)[C@H]1O (stereo not given in full),IC50,[5]; hek293,Not Active
CCCCCc1ccc(/C=C/C(=O)Nc2ccccc2C(=O)O)cc1,IC50,[13],1.7 µM
Nc1ncnc2c1ncn2[C@@H]1O[C@H](COP(=O)(O)OP(=O)(O)OP(=O)(O)OC[C@H]2OC(O)[C@H](O)[C@@H]2O)[C@@H](O)[C@H]1O (stereo not given in full),inhibition,[9],inactive
Clc1ccccc1C(c1ccccc1)(c1ccccc1)n1ccnc1 [CLOTRIMAZOLE],IC50,[10],< 3 µM
Nc1ncnc2c1nc(-c1ccsc1)n2[C@@H]1O[C@H](COP(=O)(O)OP(=O)(O)OC[C@H]2OC(O)[C@H](O)[C@@H]2O)[C@@H](O)[C@H]1O (stereo not given in full),IC50,[5]; read-out: IC50,51 µM
Nc1nc(F)nc2c1ncn2[C@@H]1O[C@H](COP(=O)(O)OP(=O)(O)OC[C@H]2OC(O)[C@H](O)[C@@H]2O)[C@@H](O)[C@H]1O (stereo not given in full),IC50,[5]; hek293,Not Active
Nc1ncnc2c1nc(-c1ccccc1)n2[C@H]1C[C@H](O)[C@@H](COP(=O)(O)OP(=O)(O)OC[C@H]2OC(O)[C@H](O)[C@@H]2O)O1 (stereo not given in full),inhibition,[9],Active
same,IC50,[5]; read-out: IC50,3 µM
O=c1[nH]cnc2c1ccn2[C@@H]1O[C@H](COP(=O)(O)OP(=O)(O)OC[C@H]2OC(O)[C@H](O)[C@@H]2O)[C@@H](O)[C@H]1O (stereo not given in full),IC50,[5]; hek293,Not Active
O=C(O)c1ccccc1Nc1cccc(C(F)(F)F)c1 [FLUFENAMIC ACID],IC50,[2],70 µM
Nc1ncnc2c1nc(Cl)n2[C@@H]1O[C@H](COP(=O)(O)O)[C@@H](O)[C@H]1O,inhibition,[9],inactive
same,IC50,[5]; hek293,Not Active
CCCCNc1c(NC[C@H]2O[C@@H](n3cnc4c(N)ncnc43)[C@H](O)[C@@H]2O)c(=O)c1=O,inhibition,[1],inactive
